Test [1] concerns the target T1, Adenosine receptor A1 (Mus musculus) (UniProt Q60612).
T1 sequence (whole entry): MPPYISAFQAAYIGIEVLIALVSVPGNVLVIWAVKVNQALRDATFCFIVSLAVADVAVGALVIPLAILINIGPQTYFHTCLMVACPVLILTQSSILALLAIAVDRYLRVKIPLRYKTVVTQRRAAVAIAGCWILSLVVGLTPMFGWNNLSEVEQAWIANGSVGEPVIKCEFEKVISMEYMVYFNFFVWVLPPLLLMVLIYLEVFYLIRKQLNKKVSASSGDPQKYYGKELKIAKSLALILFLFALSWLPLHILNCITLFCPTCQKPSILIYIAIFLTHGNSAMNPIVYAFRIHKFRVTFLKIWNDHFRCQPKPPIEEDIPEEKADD
Description: Agonist activity at mouse adenosine A1 receptor expressed in HEK293 cell membranes assessed as inhibition of forskolin-stimulated cAMP production up to 10 uM […] measured after 15 mins […]. In kind it is functional, cell-based. The method, boiled down: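 2 × 10^5 cells/tube coincubated with forskolin (10 μM) and ligand, up to 10 μM, for 15 min at 37 °C. Stopped with 1 N HCl; cAMP by competitive binding assay. Full agonist 44 as reference; sigmoidal fit; mean ± SEM, n = 4–7.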
A general note: cAMP levels reflect the balance of adenylyl cyclase and phosphodiesterase activity.

Test [2] addresses T2, Adenosine receptor A3 (Mus musculus) (UniProt Q61618).
T2 sequence (whole entry): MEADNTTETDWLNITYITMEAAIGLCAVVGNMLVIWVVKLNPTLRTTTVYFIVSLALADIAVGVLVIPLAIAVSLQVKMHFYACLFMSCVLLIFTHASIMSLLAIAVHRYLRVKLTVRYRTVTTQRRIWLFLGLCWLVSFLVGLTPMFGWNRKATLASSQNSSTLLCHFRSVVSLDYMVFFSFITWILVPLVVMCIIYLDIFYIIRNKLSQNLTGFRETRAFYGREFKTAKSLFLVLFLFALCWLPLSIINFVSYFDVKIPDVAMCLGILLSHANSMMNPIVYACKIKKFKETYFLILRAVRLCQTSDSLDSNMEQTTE
As to the kind of experiment: Agonist activity at mouse adenosine A3 receptor expressed in HEK293 cell membranes assessed as inhibition of forskolin-stimulated cAMP production preincubated for 30 mins prior to forskolin-treatment measured after 15 mins by ELISA relative to control. In kind it is functional, cell-based.

In a further test the target is T3, Adenosine receptor A3 (Mus musculus, UniProt Q61618).
T3 sequence (Q61618 whole entry): T2 sequence (whole entry)
Description: Agonist activity at mouse adenosine A3 receptor expressed in HEK293 cell membranes assessed as inhibition of forskolin-stimulated cAMP production preincubated for 30 mins prior to forskolin-treatment measured after 15 mins by ELISA. In kind it is functional, cell-based.

Test [3] has as its target T2, Adenosine receptor A3 (Mus musculus). Description: Activity at mouse adenosine A3 receptor expressed in HEK293 cell membranes assessed as inhibition of forskolin-stimulated cAMP production preincubated for 30 mins prior to forskolin-treatment measured after 15 mins by ELISA relative to 2-chloro-N6-(3-iodobenzyl)adenosine-5'-N-methyluronamide. The test is classed as functional, cell-based.

Test [4] deals with T4, Adenosine receptor A3 (Homo sapiens) (UniProt P0DMS8).
T4 sequence (whole entry): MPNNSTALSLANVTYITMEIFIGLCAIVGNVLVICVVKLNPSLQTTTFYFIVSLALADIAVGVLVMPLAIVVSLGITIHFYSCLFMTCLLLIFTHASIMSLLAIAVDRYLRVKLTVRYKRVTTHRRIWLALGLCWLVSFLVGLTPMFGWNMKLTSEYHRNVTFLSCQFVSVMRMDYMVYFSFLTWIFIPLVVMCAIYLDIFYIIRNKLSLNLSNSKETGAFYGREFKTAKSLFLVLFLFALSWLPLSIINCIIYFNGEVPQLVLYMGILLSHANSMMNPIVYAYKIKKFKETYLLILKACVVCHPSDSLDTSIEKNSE
As to the kind of experiment: Activity at human adenosine A3 receptor expressed in CHO cell membranes assessed as inhibition of forskolin-stimulated cAMP production at 10 uM preincubated for 30 mins prior to forskolin-treatment measured after 15 mins by ELISA relative to 5'-N-ethylcarboxamidoadenosine. The test is classed as functional, cell-based. In short, it runs like this:
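Whole CHO cells stably expressing hA3AR, plated 24 h, washed with DMEM/50 mM HEPES pH 7.4. […] Forskolin (10 μM) then added for 15 min. Lysed in 0.1 M HCl; cAMP by enzyme immunoassay at 450 nm. Efficacy as % of reference maximum; mean ± SEM, n = 3–5.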

Test [5] has as its target Adenosine receptor A2a (Mus musculus) (UniProt Q60613). Description: Displacement of [3H]2-[p-(2-carboxyethyl)phenylethylamino]-5'-N-ethylcarboxamidoadenosine from mouse adenosine A2A receptor expressed in HEK293 cell membranes at 10 uM after 60 mins by liquid scintillation counting analysis relative to control.
For test [6], the target named is T1, Adenosine receptor A1 (Mus musculus). As to the kind of experiment: Displacement of [125I]N6-(4-amino-3-iodobenzyl)adenosine-5'-N-methyluronamide from mouse adenosine A1 receptor expressed in HEK293 cell membranes at 10 uM after 60 mins by liquid scintillation counting analysis relative to control.
Test [7] addresses Adenosine receptor A2a (Homo sapiens) (UniProt P29274). Description: Displacement of [3H]2-[p-(2-carboxyethyl)phenylethylamino]-5'-N-ethylcarboxamidoadenosine from human adenosine A2A receptor expressed in HEK293 cell membranes at 10 uM after 60 mins by liquid scintillation counting analysis relative to control.
Test [8] concerns the target T5, Adenosine receptor A1 (Homo sapiens) (UniProt P30542).
T5 sequence (whole entry): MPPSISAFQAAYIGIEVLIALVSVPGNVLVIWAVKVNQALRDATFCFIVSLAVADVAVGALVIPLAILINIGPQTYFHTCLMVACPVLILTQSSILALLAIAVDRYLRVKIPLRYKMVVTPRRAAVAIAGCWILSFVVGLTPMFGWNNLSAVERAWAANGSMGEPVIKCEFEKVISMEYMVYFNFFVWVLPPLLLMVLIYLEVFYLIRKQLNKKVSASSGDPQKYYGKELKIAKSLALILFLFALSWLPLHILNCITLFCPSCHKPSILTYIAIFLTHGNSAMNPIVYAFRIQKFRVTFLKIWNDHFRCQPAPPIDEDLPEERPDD
Description: Displacement of [3H]N6-R-phenylisopropyladenosine from human adenosine A1 receptor expressed in CHO cell membranes at 10 uM after 60 mins by liquid scintillation counting analysis relative to control. Background: Loss of bound radioactivity is the signal in a displacement assay; it reports binding, not function.

The next test relates to CHO. Description: Selectivity ratio of Ki for human adenosine A2A receptor expressed in HEK293 cell membranes to Ki for human adenosine A3 receptor expressed in CHO cell membranes. In kind it is cell-based.
Test [9] concerns the target Adenosine receptors; A1 & A3 (Homo sapiens) (UniProt P30542+P0DMS8). As to the kind of experiment: Selectivity ratio of Ki for human adenosine A1 receptor to Ki for human adenosine A3 receptor.
For test [10], the species on record is Mus musculus. As to the kind of experiment: Selectivity ratio of Ki for mouse adenosine A1 receptor to Ki for mouse adenosine A3 receptor.
Test [11] is filed under the species Mus musculus. As to the kind of experiment: Selectivity ratio of Ki for mouse adenosine A2A receptor to Ki for mouse adenosine A3 receptor.
Test [12] deals with Mus musculus. Description: Antiallodynic activity in CD-1 mouse chronic constriction injury-induced neuropathic pain model assessed as reversal of mechanoallodynia at 3 micromol/kg, ip measured 1 to 5 hrs post-treatment in presence of MRS1523. The test is classed as functional, organism-based.
Test [13] concerns Mus musculus. Description: Antiallodynic activity in CD-1 mouse chronic constriction injury-induced neuropathic pain model assessed as effect on contralateral paw withdrawal threshold at 3 micromol/kg, ip. In kind it is functional, organism-based. The method, boiled down:
(§1)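 Male CD-1 mice (25–30 g) with chronic constriction injury of left sciatic nerve under isoflurane. At peak mechanoallodynia on day 7, given 3 μmol/kg ip in 5% DMSO/saline, or vehicle; n = 6. Paw withdrawal thresholds (g) measured on ipsilateral and contralateral paws over time. Experimenters blinded.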

Test [14] concerns Mus musculus. As to the kind of experiment: Antiallodynic activity in CD-1 mouse chronic constriction injury-induced neuropathic pain model assessed as reversal of mechanoallodynia at 3 micromol/kg, ip at 1 hr post-treatment. In kind it is functional, organism-based. In short, it runs like this: as §1
Test [15] deals with Mus musculus. Description: Antiallodynic activity in adenosine A3 receptor knockout C57BL/6J mouse chronic constriction injury-induced neuropathic pain model assessed as reversal of mechanoallodynia at 3 micromol/kg, ip measured 1 to 5 hrs post-treatment.
Test [16] deals with T2, Adenosine receptor A3 (Mus musculus). As to the kind of experiment: Displacement of [125I]N6-(4-amino-3-iodobenzyl)adenosine-5'-N-methyluronamide from mouse adenosine A3 receptor expressed in HEK293 cell membranes at 10 uM after 60 mins by liquid scintillation counting analysis relative to control.
Test [17] concerns the target T6, Adenosine receptor A1 (Mus musculus, UniProt Q60612).
T6 sequence (Q60612 whole entry): T1 sequence (whole entry)
As to the kind of experiment: Partial agonist activity at mouse adenosine A1 receptor expressed in HEK293 cell membranes assessed as inhibition of forskolin-stimulated cAMP production preincubated for 30 mins prior to forskolin-treatment measured after 15 mins by ELISA. The test is classed as functional, cell-based.

Test [18] has as its target T6, Adenosine receptor A1. Description: Agonist activity at mouse adenosine A1 receptor expressed in HEK293 cell membranes assessed as inhibition of forskolin-stimulated cAMP production preincubated for 30 mins prior to forskolin-treatment measured after 15 mins by ELISA. In kind it is functional, cell-based.

Activity calls are given as the source filed them.

These results are taken from ChEMBL document CHEMBL2401698 (J Med Chem, 2013).

Broadly, the inhibition is how much of the control response was suppressed. What is called Emax is the maximal effect, on the per cent scale that the assay sets. Broadly, the EC50 is the concentration that produces a half-maximal response.

Chain of Adenosine receptor A2a (Mus musculus) (Q60613 whole entry): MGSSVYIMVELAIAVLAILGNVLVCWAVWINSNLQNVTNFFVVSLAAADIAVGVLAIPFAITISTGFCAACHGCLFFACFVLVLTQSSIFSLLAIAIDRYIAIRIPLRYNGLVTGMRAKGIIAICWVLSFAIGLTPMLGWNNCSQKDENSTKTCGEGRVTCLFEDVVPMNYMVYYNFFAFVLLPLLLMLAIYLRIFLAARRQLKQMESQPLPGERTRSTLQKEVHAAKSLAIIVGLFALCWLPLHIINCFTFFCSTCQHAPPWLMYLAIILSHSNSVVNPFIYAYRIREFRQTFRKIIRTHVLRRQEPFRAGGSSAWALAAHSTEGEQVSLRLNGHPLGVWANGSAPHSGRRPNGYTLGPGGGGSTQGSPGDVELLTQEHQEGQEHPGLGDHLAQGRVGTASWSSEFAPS
Chain of Adenosine receptor A2a (Homo sapiens) (P29274 whole entry): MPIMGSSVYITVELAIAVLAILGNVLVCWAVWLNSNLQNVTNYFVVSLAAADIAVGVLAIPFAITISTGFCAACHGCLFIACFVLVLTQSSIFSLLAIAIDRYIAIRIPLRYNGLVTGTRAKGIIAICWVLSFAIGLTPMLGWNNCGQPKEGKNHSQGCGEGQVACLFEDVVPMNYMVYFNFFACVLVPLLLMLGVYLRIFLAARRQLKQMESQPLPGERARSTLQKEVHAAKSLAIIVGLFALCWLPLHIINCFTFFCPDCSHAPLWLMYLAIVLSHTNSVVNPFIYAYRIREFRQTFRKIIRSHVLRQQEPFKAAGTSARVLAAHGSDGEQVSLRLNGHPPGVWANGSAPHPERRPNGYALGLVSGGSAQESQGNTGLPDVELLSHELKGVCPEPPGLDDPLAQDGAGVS

`CNC(=O)[C@@]12C[C@@H]1[C@@H](n1cnc3c(NCc4cccc(Cl)c4)nc(C#Cc4cccc(S(=O)(=O)O)c4)nc31)[C@H](O)[C@@H]2O`: the inhibition result in test [1] was “inactive”. In test [2], the Emax came to 50%. At Adenosine receptor A3, the 50% effective concentration (EC50) was found to be 2.6 nM. Moreover, the Efficacy in [3] turned out to be 89.3%; in test [4], 98.2%. Moreover, the inhibition in test [5] was determined as 1%; in test [6] it was 15%; in [7], 7%; in test [8], 16%. The Ratio Ki with CHO is > 10000; in [9], > 10000; in the test listed under Mus musculus [10], > 1000; in the test filed under Mus musculus [11], > 1000. Moreover, the result in the test with Mus musculus [12] and with Mus musculus [14] was Active. The outcome with Mus musculus [13] and in the test with Mus musculus [15] was inactive.

As for `CCNc1nc(C#Cc2ccccc2Cl)nc2c1ncn2[C@H]1[C@H](O)[C@H](O)[C@@H]2C[C@@H]21`, the results for the inhibition in test [16], in [5] and in test [6] were 50%, 11% and 47%, respectively.

With `CNC(=O)[C@@]12C[C@@H]1[C@@H](n1cnc3c(NCc4cccc(Cl)c4)nc(C#Cc4ccc(S(=O)(=O)O)cc4)nc31)[C@H](O)[C@@H]2O`, in test [2], the Emax came to 45%. Besides, the EC50 on Adenosine receptor A3 came to 13 nM; at Adenosine receptor A1 [17], 495 nM. For the same molecule, the results for the Efficacy in test [3] and in [4] were 95.7% and 96.8%, respectively. The inhibition turned out to be 14% in test [5] and 23% in test [7]. In addition, the outcome in the test on Mus musculus [13] was inactive. The outcome with Mus musculus [14] and in the test on Mus musculus [15] was Active.

For the molecule `OC[C@H]1O[C@@H](n2cnc3c(NC4CCCC4)nc(Cl)nc32)[C@H](O)[C@@H]1O`, the 50% effective concentration (EC50) at Adenosine receptor A1 [18] amounted to 17.7 nM.

For `CNC(=O)[C@@]12C[C@@H]1[C@@H](n1cnc3c(NCCc4ccc(S(=O)(=O)O)cc4)nc(C#Cc4ccccc4)nc31)[C@H](O)[C@@H]2O`, the Efficacy in [4] amounted to 93.8%. Also, the inhibition in test [5] came out at 0%; in [6], 7%; in [7] it was 1%; in test [8], 9%.

Take `CNC(=O)[C@@]12C[C@@H]1[C@@H](n1cnc3c(NCCc4ccccc4)nc(C#Cc4ccccc4)nc31)[C@H](O)[C@@H]2O`: the Emax in [2] came to 47%. Further, the EC50 at Adenosine receptor A3 stood at 3.33 nM. The Efficacy in test [3] turned out to be 115%; in test [4], 105%. In addition, the inhibition in [5] is 1%; in [6], 25%; in test [7] it was 32%; in test [8], 11%.

For the molecule `CNC(=O)[C@H]1O[C@@H](n2cnc3c(NCc4cccc(I)c4)nc(Cl)nc32)[C@H](O)[C@@H]1O`, the Emax in test [2] amounted to 41%.

In test [5], `O[C@@H]1[C@H](O)[C@@H]2C[C@@H]2[C@H]1n1cnc2c(NCc3cccc(Cl)c3)nc(C#Cc3ccc(-c4ccccc4)cc3)nc21` yielded an inhibition of 0%.

For the molecule `CCNc1nc(C#Cc2ccccc2)nc2c1ncn2[C@H]1[C@H](O)[C@H](O)[C@@H]2C[C@@H]21`, the inhibition in test [5] and in [6] was 49% in each case.

For `O[C@@H]1[C@H](O)[C@@H]2C[C@@H]2[C@H]1n1cnc2c(NCC(c3ccccc3)c3ccccc3)nc(C#Cc3ccccc3Cl)nc21`, the inhibition in [16] came to 54%; in [5] it was 16%; in test [6] it was 23%.

As to `O=S(=O)(O)c1ccc(CCNc2nc(C#Cc3ccccc3)nc3c2ncn3[C@H]2[C@H](O)[C@H](O)[C@@H]3C[C@@H]32)cc1`, the Efficacy in [4] amounted to 7.2%. The inhibition in [5] turned out to be 1%; in test [6], 18%; in test [7] it was 15%; in test [8], 10%.

As for `CNc1nc(C#Cc2ccccc2)nc2c1ncn2[C@H]1[C@H](O)[C@H](O)[C@@H]2C[C@@H]21`, the inhibition in test [5] was determined as 8%.
